UCH37 DUB inh = inhibitors of human deubiquitinating enzyme UCH37; inhibition, % (test concentration not listed); 330,000 tested, 0.33% active; purified proteasome/UCH37, Ub-AMC cleavage fluorescence;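 active = mean inhibition over replicate wells above about 20%, limit read from the data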;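 note: 0% = compound-free wells with enzyme and 100% = wells lacking proteasome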
Target sequence (Q9Y5K5 whole entry, looked up): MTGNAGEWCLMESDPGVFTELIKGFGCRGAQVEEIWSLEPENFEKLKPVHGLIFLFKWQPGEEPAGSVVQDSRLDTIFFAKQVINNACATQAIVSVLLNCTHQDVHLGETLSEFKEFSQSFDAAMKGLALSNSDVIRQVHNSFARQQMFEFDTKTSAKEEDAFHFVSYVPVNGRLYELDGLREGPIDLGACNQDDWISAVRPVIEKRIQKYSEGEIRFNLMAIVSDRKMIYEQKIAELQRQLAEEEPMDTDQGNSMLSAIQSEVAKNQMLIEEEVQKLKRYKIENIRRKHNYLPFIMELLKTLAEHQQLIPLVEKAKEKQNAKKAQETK
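Reagent: Ub-AMC substrate; assay system: Proteasome-associated human UCH37 deubiquitinase; controls: no-proteasome and no-compound wells; read-out: % inhibition of Ub-AMC cleavage fluorescence; timing: 30 min preincubation with enzyme, 25 min cleavage at room temperature; signal: AMC fluorescence from Ub-AMC cleavage, excitation 355 nm, emission 460 nm; buffer or medium: Tris-HCl pH 7.4 plus ovalbumin, ATP-MgCl2, DTT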
Efflux pump mplx = inhibitors of Candida antifungal efflux pumps expressed in yeast; S. cerevisiae Candida pump triplex, Nile Red efflux; 330,000 tested, 0.44% active; AID 485275; inhibition, % at 10 µM;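 active = plate passing quality check with inhibition over a set limit, or well fluorescence over plate mean plus 4 SD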;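 note: Nile Red retained in pooled yeast measured as flow cytometry median fluorescence; 0% = buffer negative control and 100% = Enniatin B positive control; higher means more Nile Red kept so more efflux inhibition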
RTF Ca sens inh = cardiac RTF calcium desensitization; P19429+P45379; IANBD-labeled cardiac RTF, Ca2+ fluorescence; inhibition, % at 7.15 µM; 340,000 tested, 0.12% active; AID 493244;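 active = inhibition above the mean inhibition of all tested compounds plus 3 SD, cut at about 17% in these data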;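 note: assay run at fixed EC70 calcium of 1.6 mM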
Mot1-301 SUMO = SUMOylation pathway inhibition by Mot1-301 growth rescue; S. cerevisiae Mot1-301 growth rescue, ATP luminescence, 38.5C; percent above DMSO median, 100 means doubled; growth rescue, % at 18.8 µM; 320,000 tested, 1% active; AID 2716;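 active = every valid replicate shows activation above 250% relative to neutral control wells; inactive = the rest, any valid replicate at or below 250%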;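 note: OY570 slx delta 5 strain wells were the positive control but not used for scaling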
ARNT TACC3 PPI = disrupts binding between human ARNT and TACC3; 390,000 tested, 0.66% active; Q9Y6A5; AlphaScreen His-ARNT PAS-B/GST-TACC3 binding, luminescence; TACC3 fragment carries E629A point mutation; AID 623870; inhibition, % at 9.99 µM;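 active = mean inhibition of replicates at least 50% and at least half of replicates each reaching 50%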;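 note: 0% = complete ARNT plus TACC3 wells and 100% = ARNT alone without TACC3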
RTF Ca sens act = increases calcium sensitivity of human cardiac regulated thin filaments. P19429+P45379. IANBD-labeled TnC RTF fluorescence at EC20 calcium; 0% EC20 calcium, 100% full calcium. activation, % at 7.2 µM. 340,000 tested, 0.24% active. AID 493008;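 active = activation above the mean over all tested compounds plus 3 SD, cut at about 30% in these data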;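 note: rise in fluorescence read as greater calcium sensitivity of cardiac thin filaments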
RTF inh confirm = cardiac RTF calcium sensitivity inhibition, confirmation; shares compounds with RTF Ca sens inh; reconstituted cardiac thin filaments, calcium sensitivity fluorescence; inhibition, % at 7.15 µM; 360 tested, 8% active; AID 504635; in the data active = inhibition above about 18%
* = called active by the depositor; x = no result shown. Rows were chosen to be rich in hits. Some 2.1% of all compounds tested hit in one or more screens of this group.

SMILES	UCH37 DUB inh	Efflux pump mplx	RTF Ca sens inh	Mot1-301 SUMO	ARNT TACC3 PPI	RTF Ca sens act	RTF inh confirm
CSC(=NCc1ccc(F)cc1)NS(=O)(=O)c1cccs1	-1.5	-0.1	17.2*	-13.2	-3.3	-0.9	0.1
O=C(NC(=S)Nn1cnnc1)c1cccc(Br)c1	1.9	0.1	18.8*	0.4	2.5	-2.7	-3.8
Cc1c(Cl)c([N+](=O)[O-])nn1CC(=O)NCc1cccs1	2.7	0.0	18.2*	-11.8	-5.1	11.1	-2.6
CCC(=O)N(C)/C=C1\Sc2ccccc2C1=O	4.0	-0.1	-8.5	121.0	5.7	-5.8	x
COc1cccc(/C=N/Nc2nc3ccccc3n3cnnc23)c1O	x	0.4	22.8*	9.8	84.9*	-14.7	39.9*
Cc1ccccc1OCC(=O)OCC(=O)NCCNC(=O)COC(=O)COc1ccccc1C	3.1	-0.2	17.3*	-10.7	4.0	-9.6	-0.5
COc1ccc(Cc2nnc(NN=Cc3ccc(N(C)C)cc3)[nH]c2=O)cc1OC	9.5	x	x	x	x	x	x
COc1ccccc1-n1c(SCC(=O)Nc2ccc(C)cc2)nc(O)cc1=O	2.1	0.0	18.1*	1.8	-5.4	-0.9	-1.9
CC(=NNC(=O)C1COc2ccccc2O1)c1ccccn1 (centres undefined)	2.0	x	x	x	x	x	x
COc1ccc(S(=O)(=O)n2ccc(-c3ccc(OCCN(C)c4ccccn4)cc3)n2)cc1	-2.2	0.0	17.1*	-3.7	-2.6	-2.2	-1.6
Cc1ccc(-c2n[nH]c(=S)n2N=Cc2cc3c(cc2[N+](=O)[O-])OCO3)cc1	1.7	x	x	x	x	x	x
Cc1ccc(-c2cc(C(=O)N/N=C/c3ccco3)[nH]n2)cc1	x	-0.1	17.1*	28.2	1.5	3.7	-6.2
COc1ccc(C2=CC3=C(Br)C(=O)C(C)(OC(=O)c4cccs4)C(=O)C3=CO2)cc1 (centres undefined)	1.9	-0.1	19.8*	-19.3	-8.6	-18.5	0.3
O=C(NCCCn1ccnc1)c1ccncc1	0.7	-0.1	-1.2	14.1	-4.9	1.3	x
COc1cccc(NC(=O)c2cc3ccccc3oc2=NO)c1	3.9	x	x	x	x	x	x
O=C1OC2(c3ccccc31)c1ccccc1-c1ccccc12	1.3	x	1.7	x	-1.7	6.4	x
CCOC(=O)c1cc(-c2ccccc2)nn1CCC#N	4.3	0.0	4.2	-13.9	-8.8	0.8	x
O=C(O)CC(C(=O)O)N1C(=O)/C(=C/C=C/c2ccco2)SC1=S (centres undefined)	21.1*	0.3	65.8*	-19.7	-0.7	-24.8	20.6*
O=C(O)c1cccc(-n2cccc2/C=C2/NC(=O)N(c3ccc(Cl)cc3)C2=O)c1	27.4*	x	74.8*	x	13.3	-45.9	55.0*
O=C(NCc1ccccc1)c1ccc(F)c(S(=O)(=O)N2CCOCC2)c1	3.2	-0.1	63.5*	-2.6	-2.5	-29.4	-0.6
CCn1c(SCC(=O)NN=C/C(C)=C\c2ccco2)nnc1-c1ccccc1	-1.2	x	x	x	x	x	x
O=C(Nc1ccc(N=Nc2ccccc2)c(NC(=O)C2CCCO2)c1)C1CCCO1 (centres undefined)	5.8	-0.1	20.5*	11.1	18.3	-6.2	-1.0
COc1cccc(/C=N/Nc2nn3cnnc3c3ccccc23)c1	x	0.0	-4.3	21.8	x	-2.8	x
CCc1cc(C(=O)N=Nc2c(O)[nH]c3ccc([N+](=O)[O-])cc23)c2ccccc2n1	11.5	-0.1	17.2*	13.4	x	-3.9	-7.3
C[C@H]1CN([C@@H](C)CO)C(=O)Cc2cc(NC(=O)Nc3cccc4ccccc34)ccc2O[C@H]1CN(C)Cc1ccc(C(=O)O)cc1	x	x	x	x	24.1	x	x
SMILES	UCH37 DUB inh	Efflux pump mplx	RTF Ca sens inh	Mot1-301 SUMO	ARNT TACC3 PPI	RTF Ca sens act	RTF inh confirm
NC(=O)NN=Cc1ccccc1OC(=O)c1cc2ccccc2oc1=O	-50.1	x	x	x	x	x	x
Cc1c(Cl)c([N+](=O)[O-])nn1CC(=O)NC(C)c1ccccc1 (centres undefined)	1.5	-0.1	3.9	-11.8	0.4	-2.2	x
C[C@]12CCC3C(CC[C@H]4CC(O)CC[C@]34C)C1CCC2=NNC(=O)c1ccncc1 (some centres undefined)	1.3	x	x	x	x	x	x
O=C1C2C3CCC(C3)C2C(=O)N1Cc1ccccc1 (centres undefined)	4.0	-0.3	1.1	-8.1	-19.1	-4.8	x
Cc1ccc(C(=O)NC(=S)Nn2cnnc2)cc1	x	-0.3	-1.0	5.6	x	6.3	x
CC(C)(C)C(=O)Nc1ncccc1C(O)c1cccc(C(F)(F)F)c1 (centres undefined)	1.0	0.0	18.9*	-8.6	-2.4	-9.6	-1.2
O=C(O)C(Cc1ccccc1)N1C(=O)/C(=C/C=C/c2ccco2)SC1=S (centres undefined)	23.8*	x	63.7*	x	2.3	-19.5	27.1*
C[C@H](CO)N1C[C@H](C)[C@H](CN(C)CC2CCCCC2)Oc2ccc(NC(=O)Nc3cccc4ccccc34)cc2CC1=O	x	x	x	x	9.9	x	x
COc1ccc(CN(C)CC(=O)Nc2ccc(SC(F)F)cc2)cc1OC	3.0	-0.2	20.1*	-15.8	-0.4	5.0	2.9
CCOc1cc(C=NNC(=O)c2ccncc2)cc(Cl)c1OS(C)(=O)=O	6.7	x	x	x	x	x	x
Cc1ccc(-c2nnc(SCC(=O)NN=Cc3ccccc3C(=O)O)n2-c2ccc(C)cc2)cc1	2.0	x	x	x	x	x	x
CCCN(C(=O)Cc1nc(N)n[nH]1)C1(C(=O)Nc2c(C)cccc2C)CCCCC1	4.7	0.1	-7.4	-19.1	13.2	0.6	x
O=C(N/N=C/c1ccc(F)cc1)c1cc(-c2ccco2)nc2ccccc12	x	-0.1	18.5*	-22.9	-1.3	-15.6	2.7
S=c1[nH]nc(COc2ccccc2)n1N=Cc1c(Cl)cccc1Cl	3.9	x	x	x	x	x	x
CN(C)CC[C@@H](c1ccc(Cl)cc1)c1ccccn1	-0.8	0.0	17.2*	0.1	-6.4	2.0	0.0
Cc1cc(C(=O)OC2CCOC2=O)c2ccccc2n1 (centres undefined)	-6.8	0.0	19.4*	8.6	21.3	5.9	-3.8
CCN(CC)S(=O)(=O)c1cc(NS(=O)(=O)c2cccc(Cl)c2Cl)ccc1C	1.2	-0.3	47.4*	-23.7	x	4.8	-1.0
C[C@H]1CN([C@@H](C)CO)C(=O)Cc2cc(NC(=O)Nc3cccc4ccccc34)ccc2O[C@H]1CN(C)Cc1ccc(Oc2ccccc2)cc1	x	x	x	x	41.8	x	x
CCc1oc2ccccc2c1C(=O)c1cc(Br)c(O)c(Br)c1	5.0	0.0	17.8*	-33.5	-3.0	-11.7	1.2
O=C(Oc1ccc(C=NNC(=O)c2ccccc2F)cc1)c1ccccc1	-0.4	x	x	x	x	x	x
CC(C)c1nc2ccc(NC(=O)C3CCCCC3)cc2[nH]1	0.5	0.2	-11.3	124.2	-5.8	-5.3	x
COc1ccccc1C(=O)NC(=O)COC(=O)CCOc1ccccc1C	0.0	0.1	28.5*	-0.7	-3.4	-13.7	-0.5
O=C(O)CCCN1C(=O)/C(=C/C=C/c2ccco2)SC1=S	20.3*	0.4	50.8*	-8.0	2.6	-27.8	10.2

Bioassay records deposited in PubChem BioAssay by several laboratories.
